# Test results published in ChEMBL document CHEMBL3877285, “Design of a doxorubicin-peptidomimetic conjugate that targets HER2-positive cancer cells” (Eur J Med Chem, 2017).
# Tests used:
# [1] = Cell cycle arrest in human BT474 cells assessed as G0/G1 phase accumulation at 1 uM incubated for 1 hr followed by 24 hrs incubation in drug free medium by propidium iodide staining based flow cytometry; format: functional; conditions: BT-474
# In short: (§1)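 About 2 × 10⁵ BT-474 cells were exposed to 1 μM for 1 h, then kept 24 h in drug-free, serum-free medium. Cells were fixed in 70% ethanol (2 h, −20 °C) and stained with 100 μg/mL RNase plus 40 μg/mL propidium iodide (4 °C, 30 min). DNA content was read on 10,000 cells by FACS. Experiments were done in triplicate.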
# [2] = biological target: T1, Receptor tyrosine-protein kinase erbB-2 (Homo sapiens, UniProt P04626); assay: Binding affinity to HER2 extracellular domain (unknown origin) by SPR assay
# [3] = Cell cycle arrest in human BT474 cells assessed as S phase accumulation at 1 uM incubated for 1 hr followed by 24 hrs incubation in drug free medium by propidium iodide staining based flow cytometry (reference value: 8.4 to 13.6%); format: functional; conditions: BT-474
# In short: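 About 2 × 10⁵ BT-474 cells exposed 1 h, then 24 h in drug-free, serum-free medium. Cells were fixed in 70% ethanol for 2 h at −20 °C, then stained with 100 μg/mL RNase plus 40 μg/mL propidium iodide for 30 min at 4 °C. DNA content was read by FACS (10,000 events). Triplicate.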
# [4] = Cell cycle arrest in human BT474 cells assessed as G2/M phase accumulation at 1 uM incubated for 1 hr followed by 24 hrs incubation in drug free medium by propidium iodide staining based flow cytometry; format: functional; conditions: BT-474; in short: as §1
# [5] = Antiproliferative activity against human MCF10A cells after 72 hrs by CellTiter-Glo assay; format: cell-based; conditions: MCF-10A
# In short: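 Cells were kept at 37 °C, 5% CO2. Media: RPMI-1640 (BT-474, MCF-7), EMEM (Calu-3), McCoy's (SKBR-3), DMEM (MCF-10A), each with 10% FBS, 1% pen-strep and 1% insulin. 10,000 cells per well were dosed with serial dilutions in serum-free medium. Luminescence was read by CellTiter-Glo and IC50 taken from the dose-response curve. Each experiment was run three times (SD).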
# [6] = Drug uptake in human MCF7 cells at 5 uM after 24 hrs by DAPI staining based confocal microscopic method; format: ADME, cell-based; conditions: mcf7, 24 h
# [7] = Drug uptake in cytoplasm of human SKBR3 cells at 5 uM after 24 hrs by DAPI staining based confocal microscopic method; format: ADME, cell-based; conditions: sk-br-3, 24 h
# In short: (§2)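 SKBR-3 cells were seeded for 24 h, then exposed to 5 μM at 37 °C for 30 min, 4 h or 24 h. Cells were PBS-washed, fixed in methanol at −20 °C for 5 min and mounted with DAPI.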
# [8] = Drug uptake in nucleus of human SKBR3 cells at 5 uM after 4 hrs by DAPI staining based confocal microscopic method; format: ADME, cell-based; conditions: sk-br-3, 4 h; in short: as §2
# [9] = Drug uptake in cytoplasm of human SKBR3 cells at 5 uM after 4 hrs by DAPI staining based confocal microscopic method; format: ADME, cell-based; conditions: sk-br-3, 4 h; in short: as §2
# [10] = Antiproliferative activity against human MCF7 cells after 72 hrs by CellTiter-Glo assay; format: functional, cell-based; conditions: MCF7, 72 h
# In short: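 Cells were kept at 37 °C, 5% CO2. 10,000 cells per well were dosed with serial dilutions in serum-free medium. Luminescence was read by CellTiter-Glo and IC50 taken from the dose-response curve. Each experiment was run three times (SD).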
# [11] = Drug degradation in human SKBR3 cells at 50 uM after 4 hrs by HPLC method; format: ADME, cell-based, SK-BR-3; conditions: read-out: Drug degradation
# In short: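 About 15,000 trypsinised SKBR-3 cells were resuspended with 50 μM (final) conjugate in serum-free medium at 37 °C, one sample per time point (0 min–48 h). Cells were lysed with chilled acetonitrile, sonicated and centrifuged, and the supernatant was cleaned on Sep-Pak. Intact-conjugate peak area was measured by C18 reversed-phase HPLC and expressed relative to time zero. Each time point was run in triplicate.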
# [12] = Drug uptake in nucleus of human SKBR3 cells at 5 uM after 30 mins by DAPI staining based confocal microscopic method; format: ADME, cell-based; conditions: sk-br-3, 0.5 h; in short: as §2
# [13] = Antiproliferative activity against human BT474 spheroids after 3 days by CellTiter-Glo assay; format: functional; conditions: BT-474, 72 h
# In short: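 They were treated at 0.001–10 μM for 3 days at 37 °C, with 1% SDS and 1% DMSO as controls. Viability was read by 3D CellTiter-Glo luminescence and IC50 taken from the log plot. Each experiment was run three times (SD).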
# [14] = Antiproliferative activity against human Calu3 cells after 24 hrs by CellTiter-Glo assay; format: functional, cell-based; conditions: Calu-3, 24 h
# In short: (§3)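 10,000 cells per well, plated the day before treatment. Triplicate wells got serially diluted drug (0.001 to 100 μM) in serum-free medium at 37 °C. 1% SDS and 1% DMSO served as controls. After a PBS wash, CellTiter-Glo was added for about 20 min and luminescence read. IC50 came from the dose-response curve. Each experiment was run three times (SD).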
# [15] = Antiproliferative activity against human BT474 cells after 24 hrs by CellTiter-Glo assay; format: functional, cell-based; conditions: BT-474, 24 h; in short: as §3
# [16] = Drug uptake in human MCF7 cells at 5 uM after 30 mins by DAPI staining based confocal microscopic method; format: ADME, cell-based; conditions: mcf7, 0.5 h
# In short: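 MCF-7 cells were run like the SKBR-3 imaging: 37 °C for 30 min, 4 h or 24 h, methanol fixation at −20 °C, and DAPI mounting.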
# [17] = Drug uptake in human SKBR3 cells at 5 uM after 24 hrs by DAPI staining based confocal microscopic method; format: ADME, cell-based; conditions: sk-br-3, 24 h
# In short: (§4)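 SKBR-3 cells were seeded and treated 24 h later, then incubated at 37 °C for 30 min, 4 h or 24 h. Cells were fixed with methanol for 5 min at −20 °C and mounted in DAPI.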
# [18] = biological target: T1, Receptor tyrosine-protein kinase erbB-2; assay: Binding affinity to HER2 domain-4 (unknown origin) by SPR assay
# [19] = Antiproliferative activity against human BT474 cells after 48 hrs by CellTiter-Glo assay; format: functional, cell-based; conditions: BT-474, 48 h; in short: as §3
# [20] = Antiproliferative activity against human SKBR3 cells after 24 hrs by CellTiter-Glo assay; format: functional, cell-based; conditions: SK-BR-3, 24 h; in short: as §3
# [21] = Drug uptake in cytoplasm of human SKBR3 cells at 5 uM after 30 mins by DAPI staining based confocal microscopic method; format: ADME, cell-based; conditions: sk-br-3, 0.5 h; in short: as §4
# [22] = Antiproliferative activity against human Calu3 cells after 48 hrs by CellTiter-Glo assay; format: functional, cell-based; conditions: Calu-3, 48 h; in short: as §3
# T1 sequence (P04626 whole entry, the tested form may be a part): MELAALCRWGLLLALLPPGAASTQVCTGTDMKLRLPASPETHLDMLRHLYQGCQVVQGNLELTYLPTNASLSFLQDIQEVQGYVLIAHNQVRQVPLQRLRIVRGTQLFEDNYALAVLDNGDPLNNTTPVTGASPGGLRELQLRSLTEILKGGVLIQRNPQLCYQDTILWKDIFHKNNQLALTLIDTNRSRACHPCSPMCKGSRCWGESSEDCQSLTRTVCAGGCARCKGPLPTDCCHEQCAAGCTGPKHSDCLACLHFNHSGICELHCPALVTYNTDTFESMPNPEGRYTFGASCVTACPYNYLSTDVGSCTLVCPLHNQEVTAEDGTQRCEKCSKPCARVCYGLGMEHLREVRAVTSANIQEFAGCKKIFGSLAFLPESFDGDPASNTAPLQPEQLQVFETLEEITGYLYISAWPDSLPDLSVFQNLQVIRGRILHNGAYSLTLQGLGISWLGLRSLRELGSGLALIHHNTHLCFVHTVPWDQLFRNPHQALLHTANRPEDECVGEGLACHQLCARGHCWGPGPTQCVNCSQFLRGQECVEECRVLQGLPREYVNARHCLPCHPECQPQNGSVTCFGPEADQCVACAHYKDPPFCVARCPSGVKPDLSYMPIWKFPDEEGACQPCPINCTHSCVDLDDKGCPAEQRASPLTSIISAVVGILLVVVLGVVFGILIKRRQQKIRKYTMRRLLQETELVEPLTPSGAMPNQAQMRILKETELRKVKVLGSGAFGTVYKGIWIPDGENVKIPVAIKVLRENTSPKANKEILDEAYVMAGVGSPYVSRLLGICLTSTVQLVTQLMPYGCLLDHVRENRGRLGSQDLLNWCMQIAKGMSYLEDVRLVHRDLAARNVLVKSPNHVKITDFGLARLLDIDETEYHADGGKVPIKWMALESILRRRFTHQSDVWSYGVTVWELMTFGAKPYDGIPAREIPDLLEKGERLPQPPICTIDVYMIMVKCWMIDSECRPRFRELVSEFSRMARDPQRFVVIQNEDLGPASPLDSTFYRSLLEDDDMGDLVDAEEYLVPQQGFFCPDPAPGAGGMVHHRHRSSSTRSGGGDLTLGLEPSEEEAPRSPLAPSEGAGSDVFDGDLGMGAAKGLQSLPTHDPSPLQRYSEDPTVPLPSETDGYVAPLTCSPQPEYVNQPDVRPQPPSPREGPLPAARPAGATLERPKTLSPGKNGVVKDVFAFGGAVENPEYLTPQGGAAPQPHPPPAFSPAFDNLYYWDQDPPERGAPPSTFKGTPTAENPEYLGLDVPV
compound,measurement,setting,value
N=C(N)NCCC[C@H](N)C(=O)N[C@@H](CC(=O)N[C@@H](Cc1ccccc1)C(=O)O)c1cccc2ccccc12,Activity,[1],67%
same,Kd,[2],1 µM
same,Activity,[3],5.7%
same,Activity,[4],23.6%
same,IC50,[5],> 50 µM
COc1cccc2c1C(=O)c1c(O)c3c(c(O)c1C2=O)C[C@@](O)(C(=O)CO)C[C@@H]3O[C@H]1C[C@H](NC(=O)CCCC(=O)N[C@@H](CCCNC(=N)N)C(=O)N[C@@H](CC(=O)N[C@@H](Cc2ccccc2)C(=O)O)c2cccc3ccccc23)[C@H](O)[C@H](C)O1,Drug uptake,[6],Active
same,Drug uptake,[7],Active
same,Drug uptake,[8],Active
same,Drug uptake,[9],Active
same,IC50,[10],0.8 µM
same,"metabolised at 4 h, 50 µM",[11],50%
same,Drug uptake,[12],Active
COc1cccc2c1C(=O)c1c(O)c3c(c(O)c1C2=O)C[C@@](O)(C(=O)CO)C[C@@H]3O[C@H]1C[C@H](N)[C@H](O)[C@H](C)O1 [DOXORUBICIN],IC50,[13],0.18 µM
same,IC50,[14],0.27 µM
same,IC50,[15],0.053 µM
same,Drug uptake,[8],Active
same,Drug uptake,[16],Active
same,Activity,[3],3.7%
same,Drug uptake,[17],Active
same,Kd,[18],11000 µM
same,IC50,[19],0.041 µM
same,IC50,[20],0.034 µM
same,Drug uptake,[12],Active
same,IC50,[5],0.15 µM
same,Drug uptake,[21],Active
same,IC50,[22],0.11 µM
